Data: ChEMBL document CHEMBL4316619 (Bioorg Med Chem Lett, 2019)
Calls of active or inactive are those of the source. The rule behind the calls is not given here.

Columns and labels:
[1] = Terminal half life in C57BL/6 mouse lung at 30 mg/kg, ip; format: ADME, organism-based; conditions: read-out: beta t1/2 (converted)
Summary of the method: (§1)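 Male C57BL/6 mice, single intraperitoneal 30 mg/kg dose, N=3. Plasma, liver and lung concentrations followed over time to give concentration-time profiles, from which Tmax, Cmax, terminal t1/2, AUClast and AUCINF were derived.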

[2] = Drug level in C57BL/6 mouse liver at 30 mg/kg, ip measured at 24 hrs; format: ADME, organism-based; conditions: in vivo
Summary of the method: (§2)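 Male C57BL/6 mice received a single intraperitoneal dose of 30 mg/kg (N=3). Compound concentrations were followed over time in plasma, liver and lung. Tmax, Cmax, terminal t1/2, AUClast and AUCINF were derived from the mean concentration-time profiles.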

Influenza B virus = assay: Antiviral activity against Influenza B virus (B/Brisbane/60/2008) infected in MDCK cells assessed as reduction in virus-induced cytopathic effect measured on day 5 by Celltiter-Glo luminescence assay; format: functional, organism-based
[3] = Drug level in C57BL/6 mouse plasma at 30 mg/kg, ip measured at 24 hrs; format: ADME, organism-based; summary of the method: as §1
Influenza A virus H3N2 = assay: Antiviral activity against Influenza A virus (A/Brisbane/10/2007(H3N2)) infected in MDCK cells assessed as reduction in virus-induced cytopathic effect measured on day 5 by Celltiter-Glo luminescence assay; format: functional, organism-based; conditions: 120 h
Summary of the method: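 MDCK cells were infected with seasonal influenza A strains through NIAID resources and scored for protection from virus-induced cell death. Compounds were tested at four concentrations (0.8, 4, 20, 100 μM). EC50/EC90 (reduction of viral cell death) and CC50 (reduction of cell viability) were derived in μM, and SI50 = CC50/EC50.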

[4] = Drug level in C57BL/6 mouse plasma at 30 mg/kg, ip measured at 0.083 hrs; format: ADME, organism-based; summary of the method: as §2
[5] = Cmax in C57BL/6 mouse plasma at 30 mg/kg, ip; format: ADME, organism-based; design: dose 30 mg/kg, route intraperitoneal; conditions: mouse, in vivo; summary of the method: as §2
[6] = Apparent permeability across basolateral to apical side in human Caco2 cells measured after 2 hrs in presence of 3% BSA; format: ADME, cell-based; conditions: caco-2, 2 h
Summary of the method: (§3)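 Permeability was measured across Caco-2 monolayers in both directions, apical to basolateral and basolateral to apical. […] Runs were done with and without 3% BSA, and mass recovery (%) was reported for each direction. Efflux ratio = Papp B→A / Papp A→B.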

Influenza A virus [7] = assay: Antiviral activity against Influenza A virus A/PR/8/34 (H1N1) infected in MDCK cells assessed as reduction in virus titer measured after 48 hrs by hemagglutination assay; format: functional; conditions: A/Puerto Rico/8/1934(H1N1)
Summary of the method: (§4)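 MDCK cells were infected with A/PR/8/34 (H1N1) at MOI 0.1 and incubated with compound for 48 h. Supernatant virus was then quantified by hemagglutination assay and standard TCID50 analysis. The single-concentration screen used 10 μM and reports fold reduction in titer. Dose-response runs used triplicate cultures, with percent titer decrease back-calculated from TCID50.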

Saccharomyces cerevisiae = assay: Effect on growth of Yeast 9526-6-2 harboring pYES at 50 uM measured up to 60 hrs; format: organism-based; conditions: in vivo
Summary of the method: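 Control yeast carrying empty pYES and NS1-expressing NS1-pYES strain grown with DMSO or compound at 50 μM. Growth measured as OD600 at 22, 42 and 60 h.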

[8] = Drug level in C57BL/6 mouse plasma at 30 mg/kg, ip measured at 0.5 hrs; format: ADME, organism-based; summary of the method: as §1
[9] = AUC (infinity) in C57BL/6 mouse liver at 30 mg/kg, ip; format: ADME, organism-based; design: dose 30 mg/kg, time infinity, route intraperitoneal; summary of the method: as §2
MDCK = assay: Cytotoxicity against MDCK cells assessed as reduction in cell viability measured after 48 hrs by CellTiter Glo assay; format: cell-based, Canis lupus familiaris; conditions: dog
Summary of the method: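 MDCK cells were incubated with compound under the conditions of the 48 h replication assay. Cytotoxicity was read with the CellTiter-Glo ATP viability assay. Follow-up viability testing used 5, 10, 50 and 100 μM.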

[10] = biological target: Luciferin 4-monooxygenase (Photinus pyralis) (UniProt P08659); assay: Effect on firefly luciferase activity expressed in 293 cells at 50 uM by luminescence assay; format: cell-based
[11] = Toxicity in C57BL/6 mouse assessed as effect on lungs at 30 mg/kg, ip; format: organism-based; conditions: in vivo
[12] = Apparent permeability across basolateral to apical side in human Caco2 cells assessed as drug recovery; format: ADME, cell-based; conditions: caco-2; summary of the method: as §3
[13] = Apparent permeability across apical to basolateral side in human Caco2 cells assessed as drug recovery; format: ADME, cell-based; conditions: caco-2; summary of the method: as §3
[14] = Drug level in C57BL/6 mouse lung at 30 mg/kg, ip measured at 2 hrs; format: ADME, organism-based; conditions: in vivo; summary of the method: as §2
[15] = Drug level in C57BL/6 mouse lung at 30 mg/kg, ip measured at 8 hrs; format: ADME, organism-based; conditions: in vivo; summary of the method: as §2
[16] = Drug level in C57BL/6 mouse lung at 30 mg/kg, ip measured at 24 hrs; format: ADME, organism-based; conditions: in vivo; summary of the method: as §2
[17] = Drug level in C57BL/6 mouse liver at 30 mg/kg, ip measured at 3 hrs; format: ADME, organism-based; conditions: in vivo; summary of the method: as §2
[18] = AUClast in C57BL/6 mouse liver at 30 mg/kg, ip; format: ADME, organism-based; design: dose 30 mg/kg, time 0 - last, route intraperitoneal; summary of the method: as §2
[19] = Drug level in C57BL/6 mouse plasma at 30 mg/kg, ip measured at 12 hrs; format: ADME, organism-based; summary of the method: as §1
[20] = Drug level in C57BL/6 mouse liver at 30 mg/kg, ip measured at 0.5 hrs; format: ADME, organism-based; conditions: in vivo; summary of the method: as §2
[21] = Drug level in C57BL/6 mouse lung at 30 mg/kg, ip measured at 48 hrs; format: ADME, organism-based; conditions: in vivo; summary of the method: as §2
Influenza A virus [22] = assay: Antiviral activity against Influenza A virus A/PR/8/34 (H1N1) infected in MDCK cells assessed as fold reduction in virus titer at 10 uM measured after 48 hrs by hemagglutination assay relative to control; format: functional, A/Puerto Rico/8/1934(H1N1); summary of the method: as §4
[23] = Drug level in C57BL/6 mouse lung at 30 mg/kg, ip measured at 12 hrs; format: ADME, organism-based; conditions: in vivo; summary of the method: as §2
[24] = Drug level in C57BL/6 mouse liver at 30 mg/kg, ip measured at 1 hrs; format: ADME, organism-based; conditions: in vivo; summary of the method: as §2
[25] = Toxicity in C57BL/6 mouse assessed as effect on liver at 30 mg/kg, ip; format: organism-based; conditions: in vivo
[26] = Toxicity in C57BL/6 mouse assessed as adverse effect at 30 mg/kg, ip; format: organism-based; conditions: in vivo
[27] = Stability of the compound in mouse liver microsomes assessed as parent compound remaining measured immediately; format: ADME, Microsome; conditions: read-out: Stability
Summary of the method: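 Mouse liver microsomes; percent parent compound remaining measured at 0, 15 and 30 min.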

[28] = Drug level in C57BL/6 mouse lung at 30 mg/kg, ip measured at 4 hrs; format: ADME, organism-based; conditions: in vivo; summary of the method: as §2
[29] = Drug level in C57BL/6 mouse liver at 30 mg/kg, ip measured at 0.083 hrs; format: ADME, organism-based; conditions: in vivo; summary of the method: as §2
[30] = Apparent permeability across basolateral to apical side in human Caco2 cells assessed as drug recovery in presence of 3% BSA; format: ADME, cell-based; conditions: caco-2; summary of the method: as §3
[31] = Tmax in C57BL/6 mouse lung at 30 mg/kg, ip; format: ADME, organism-based; summary of the method: as §1
[32] = Apparent permeability across apical to basolateral side in human Caco2 cells assessed as drug recovery in presence of 3% BSA; format: ADME, cell-based; conditions: caco-2; summary of the method: as §3
Influenza A virus [33] = assay: Antiviral activity against Influenza A virus A/PR/8/34 (H1N1) infected in MDCK cells assessed as 3-log reduction in virus titer measured after 48 hrs by hemagglutination assay; format: functional, A/Puerto Rico/8/1934(H1N1); summary of the method: as §4
[34] = Drug level in C57BL/6 mouse liver at 30 mg/kg, ip measured at 2 hrs; format: ADME, organism-based; conditions: in vivo; summary of the method: as §2

Sequence of Luciferin 4-monooxygenase (Photinus pyralis) (P08659 whole entry): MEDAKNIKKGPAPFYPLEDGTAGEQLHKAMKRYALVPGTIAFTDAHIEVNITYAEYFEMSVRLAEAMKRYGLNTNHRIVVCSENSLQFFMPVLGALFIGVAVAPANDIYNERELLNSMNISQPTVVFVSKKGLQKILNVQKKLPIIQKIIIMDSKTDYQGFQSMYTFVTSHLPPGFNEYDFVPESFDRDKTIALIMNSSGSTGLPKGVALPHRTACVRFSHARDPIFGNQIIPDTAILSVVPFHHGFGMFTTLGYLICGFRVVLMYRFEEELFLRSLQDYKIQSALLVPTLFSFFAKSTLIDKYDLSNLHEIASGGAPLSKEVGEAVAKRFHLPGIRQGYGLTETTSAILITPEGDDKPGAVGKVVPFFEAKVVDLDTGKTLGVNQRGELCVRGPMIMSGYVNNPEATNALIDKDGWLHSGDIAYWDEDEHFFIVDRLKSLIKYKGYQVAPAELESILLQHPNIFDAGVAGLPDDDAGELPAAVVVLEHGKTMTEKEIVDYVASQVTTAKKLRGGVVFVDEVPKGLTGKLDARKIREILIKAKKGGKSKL

## COc1cc(-c2ccnc3c2c(C)nn3-c2ccc(C(F)(F)F)cc2)ccc1O
[1]
  half-life: 4.5 h
[2]
  Drug uptake: 224 nmol/kg
Influenza B virus
  Activity: inactive
[3]
  concentration at 24 h: 20 nM
Influenza A virus H3N2
  EC50: 17 µM
  EC90: > 50 µM
[4]
  concentration at 0.083 h: 2950 nM
[5]
  Cmax: 2437 ng/mL
[6]
  Papp: 0.27 ×10⁻⁶ cm/s
Influenza A virus [7]
  IC90: 0.155 µM
Saccharomyces cerevisiae
  Activity: Non-Toxic
[8]
  concentration at 0.5 h: 5760 nM
[9]
  AUC(0-inf): 80300 ng·h/mL
MDCK
  Activity: Non-Toxic
[10]
  Activity: inactive
[11]
  Activity: Non-Toxic
[12]
  Drug recovery: 9%
[13]
  Drug recovery: 5%
[14]
  Drug uptake: 16568 nmol/kg
[15]
  Drug uptake: 3931 nmol/kg
[16]
  Drug uptake: 168 nmol/kg
[17]
  Drug uptake: 10058 nmol/kg
[18]
  AUC(0-t): 80200 ng·h/mL
[19]
  concentration at 12 h: 209 nM
[20]
  Drug uptake: 62599 nmol/kg
[21]
  Drug uptake: 15 nmol/kg
Influenza A virus [22]
  fold change (FC): 128
[23]
  Drug uptake: 1741 nmol/kg
[24]
  Drug uptake: 44487 nmol/kg
[25]
  Activity: Non-Toxic
[26]
  Activity: Non-Toxic
[27]
  remaining at 0 min: 100%
[28]
  Drug uptake: 11477 nmol/kg
[29]
  Drug uptake: 114014 nmol/kg
[30]
  Drug recovery: 81%
[31]
  Tmax: 0.25 h
[32]
  Drug recovery: 49%
Influenza A virus [33]
  TCID50: 1.6 µM
[34]
  Drug uptake: 18413 nmol/kg
